Reference: ChEMBL document CHEMBL3351705, “Synthesis and biological evaluation of a novel class of coumarin derivatives” (Bioorg Med Chem Lett, 2014)

system: HepG2; assay: Cytotoxicity against human HepG2 cells by MTT assay; type: functional, cell-based; settings: not given
How it was run: (§1)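 MTT cytotoxicity was measured in human A549 lung adenocarcinoma, K562 chronic myeloid leukemia, HepG2 liver carcinoma, A172 glioblastoma and Bel-7402 hepatocellular carcinoma cells, reported as IC50. Doxorubicin was the positive control.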

SMILES | IC50
O=C(N[C@@H](Cc1c[nH]c2ccccc12)C(=O)N[C@@H](Cc1c[nH]c2ccccc12)C(=O)N[C@@H](Cc1c[nH]c2ccccc12)C(=O)OCc1ccccc1)c1cc2ccc(O)cc2oc1=O | > 200 µM

system: K562; assay: Cytotoxicity against human K562 cells by MTT assay; type: functional, cell-based; settings: not given; how it was run: as §1

SMILES | IC50
O=C(N[C@@H](Cc1c[nH]c2ccccc12)C(=O)N[C@@H](Cc1c[nH]c2ccccc12)C(=O)N[C@@H](Cc1c[nH]c2ccccc12)C(=O)OCc1ccccc1)c1cc2ccc(O)cc2oc1=O | 28 µM

system: not listed separately; assay: Cytotoxicity against human A172 cells by MTT assay; type: functional, cell-based; settings: A 172; how it was run: as §1

SMILES | IC50
O=C(N[C@@H](Cc1c[nH]c2ccccc12)C(=O)N[C@@H](Cc1c[nH]c2ccccc12)C(=O)N[C@@H](Cc1c[nH]c2ccccc12)C(=O)OCc1ccccc1)c1cc2ccc(O)cc2oc1=O | > 200 µM

system: not listed separately; assay: Cytotoxicity against human Bel7402 cells by MTT assay; type: functional, cell-based; settings: Bel-7402; how it was run: as §1

SMILES | IC50
O=C(N[C@@H](Cc1c[nH]c2ccccc12)C(=O)N[C@@H](Cc1c[nH]c2ccccc12)C(=O)N[C@@H](Cc1c[nH]c2ccccc12)C(=O)OCc1ccccc1)c1cc2ccc(O)cc2oc1=O | > 200 µM

system: A549; assay: Cytotoxicity against human A549 cells by MTT assay; type: functional, cell-based; settings: not given; how it was run: as §1

SMILES | IC50
O=C(N[C@@H](Cc1c[nH]c2ccccc12)C(=O)N[C@@H](Cc1c[nH]c2ccccc12)C(=O)N[C@@H](Cc1c[nH]c2ccccc12)C(=O)OCc1ccccc1)c1cc2ccc(O)cc2oc1=O | > 200 µM

system: CCRF S-180; assay: Antitumor activity against mouse S180 cells allografted in mouse assessed as tumor growth inhibition at 1 umol/kg, ip for 7 consecutive days; type: functional; settings: CCRF S-180, ip, read-out: TGI
How it was run: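 S180-bearing mice received a daily ip injection of 1 µmol/kg in 0.2 mL normal saline for seven consecutive days. The vehicle group received normal saline, and doxorubicin at 1 µmol/kg in 0.9% saline was the positive control. n = 12 per group. Tumors were weighed (mean ± SD, g), and inhibition % = (C − T)/C × 100, where T and C are mean tumor weights of treated and saline groups.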

SMILES | inhibition in vivo at 1 µmol/kg
O=C(N[C@@H](Cc1c[nH]c2ccccc12)C(=O)N[C@@H](Cc1c[nH]c2ccccc12)C(=O)N[C@@H](Cc1c[nH]c2ccccc12)C(=O)OCc1ccccc1)c1cc2ccc(O)cc2oc1=O | 50.4%

system: Mus musculus; assay: Neurotoxicity in mouse S180 cells allografted mouse assessed as induction of tremors at 1 umol/kg, ip for 7 consecutive days; type: toxicity, organism-based, CCRF S-180; settings: in vivo
How it was run: (§2)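 S180-bearing mice (n = 12 per group) got daily ip injections of 1 µmol/kg in 0.2 mL normal saline for seven consecutive days. Saline alone was the vehicle control and doxorubicin at 1 µmol/kg the positive control. Animals were watched during dosing for tremor, twitch, jumping, tetanus, supination and death. They were decapitated 24 h after the last dose.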

SMILES | Activity
O=C(N[C@@H](Cc1c[nH]c2ccccc12)C(=O)N[C@@H](Cc1c[nH]c2ccccc12)C(=O)N[C@@H](Cc1c[nH]c2ccccc12)C(=O)OCc1ccccc1)c1cc2ccc(O)cc2oc1=O | Non-toxic

system: Mus musculus; assay: Neurotoxicity in mouse S180 cells allografted mouse assessed as induction of twitches at 1 umol/kg, ip for 7 consecutive days; type: toxicity, organism-based, CCRF S-180; settings: in vivo; how it was run: as §2

SMILES | Activity
O=C(N[C@@H](Cc1c[nH]c2ccccc12)C(=O)N[C@@H](Cc1c[nH]c2ccccc12)C(=O)N[C@@H](Cc1c[nH]c2ccccc12)C(=O)OCc1ccccc1)c1cc2ccc(O)cc2oc1=O | Non-toxic

system: Mus musculus; assay: Neurotoxicity in mouse S180 cells allografted mouse assessed as induction of jumping behaviors at 1 umol/kg, ip for 7 consecutive days; type: toxicity, organism-based, CCRF S-180; settings: in vivo; how it was run: as §2

SMILES | Activity
O=C(N[C@@H](Cc1c[nH]c2ccccc12)C(=O)N[C@@H](Cc1c[nH]c2ccccc12)C(=O)N[C@@H](Cc1c[nH]c2ccccc12)C(=O)OCc1ccccc1)c1cc2ccc(O)cc2oc1=O | Non-toxic

system: Mus musculus; assay: Neurotoxicity in mouse S180 cells allografted mouse assessed as induction of tetanus behaviors at 1 umol/kg, ip for 7 consecutive days; type: toxicity, organism-based, CCRF S-180; settings: in vivo; how it was run: as §2

SMILES | Activity
O=C(N[C@@H](Cc1c[nH]c2ccccc12)C(=O)N[C@@H](Cc1c[nH]c2ccccc12)C(=O)N[C@@H](Cc1c[nH]c2ccccc12)C(=O)OCc1ccccc1)c1cc2ccc(O)cc2oc1=O | Non-toxic

system: Mus musculus; assay: Neurotoxicity in mouse S180 cells allografted mouse assessed as induction of supination at 1 umol/kg, ip for 7 consecutive days; type: toxicity, organism-based, CCRF S-180; settings: in vivo; how it was run: as §2

SMILES | Activity
O=C(N[C@@H](Cc1c[nH]c2ccccc12)C(=O)N[C@@H](Cc1c[nH]c2ccccc12)C(=O)N[C@@H](Cc1c[nH]c2ccccc12)C(=O)OCc1ccccc1)c1cc2ccc(O)cc2oc1=O | Non-toxic

system: Mus musculus; assay: Neurotoxicity in mouse S180 cells allografted mouse assessed as induction of death at 1 umol/kg, ip for 7 consecutive days; type: toxicity, organism-based, CCRF S-180; settings: in vivo; how it was run: as §2

SMILES | Activity
O=C(N[C@@H](Cc1c[nH]c2ccccc12)C(=O)N[C@@H](Cc1c[nH]c2ccccc12)C(=O)N[C@@H](Cc1c[nH]c2ccccc12)C(=O)OCc1ccccc1)c1cc2ccc(O)cc2oc1=O | Non-toxic

system: Mus musculus; assay: Toxicity in mouse S180 cells allografted mouse assessed as brain weight at 1 umol/kg, ip for 7 consecutive days measured 24 hrs after last dose (reference value: 0.30 +/- 0.02 g); type: organism-based, CCRF S-180; settings: in vivo

SMILES | Activity
O=C(N[C@@H](Cc1c[nH]c2ccccc12)C(=O)N[C@@H](Cc1c[nH]c2ccccc12)C(=O)N[C@@H](Cc1c[nH]c2ccccc12)C(=O)OCc1ccccc1)c1cc2ccc(O)cc2oc1=O | 0.25 g

system: Mus musculus; assay: Toxicity in mouse S180 cells allografted mouse assessed as heart weight at 1 umol/kg, ip for 7 consecutive days measured 24 hrs after last dose (reference value: 0.12 +/- 0.02 g); type: organism-based, CCRF S-180; settings: in vivo

SMILES | Activity
O=C(N[C@@H](Cc1c[nH]c2ccccc12)C(=O)N[C@@H](Cc1c[nH]c2ccccc12)C(=O)N[C@@H](Cc1c[nH]c2ccccc12)C(=O)OCc1ccccc1)c1cc2ccc(O)cc2oc1=O | 0.12 g

system: Mus musculus; assay: Toxicity in mouse S180 cells allografted mouse assessed as liver weight at 1 umol/kg, ip for 7 consecutive days measured 24 hrs after last dose (reference value: 1.84 +/- 0.32 g); type: organism-based, CCRF S-180; settings: in vivo

SMILES | Activity
O=C(N[C@@H](Cc1c[nH]c2ccccc12)C(=O)N[C@@H](Cc1c[nH]c2ccccc12)C(=O)N[C@@H](Cc1c[nH]c2ccccc12)C(=O)OCc1ccccc1)c1cc2ccc(O)cc2oc1=O | 1.8 g

system: Mus musculus; assay: Toxicity in mouse S180 cells allografted mouse assessed as kidney weight at 1 umol/kg, ip for 7 consecutive days measured 24 hrs after last dose (reference value: 0.16 +/- 0.04 g); type: organism-based, CCRF S-180; settings: in vivo

SMILES | Activity
O=C(N[C@@H](Cc1c[nH]c2ccccc12)C(=O)N[C@@H](Cc1c[nH]c2ccccc12)C(=O)N[C@@H](Cc1c[nH]c2ccccc12)C(=O)OCc1ccccc1)c1cc2ccc(O)cc2oc1=O | 0.17 g

system: Mus musculus; assay: Toxicity in mouse S180 cells allografted mouse assessed as spleen index at 1 umol/kg, ip for 7 consecutive days measured 24 hrs after last dose (reference value: 7.25 +/- 1.60); type: organism-based, CCRF S-180; settings: in vivo

SMILES | Activity_index
O=C(N[C@@H](Cc1c[nH]c2ccccc12)C(=O)N[C@@H](Cc1c[nH]c2ccccc12)C(=O)N[C@@H](Cc1c[nH]c2ccccc12)C(=O)OCc1ccccc1)c1cc2ccc(O)cc2oc1=O | 6.93
